C8 TRAIL sens – viability loss with TRAIL in NB7+C8 cells, primary screen, TRAIL sensitizer project, cell-based, ATPlite luminescence. inhibition (viability loss, TRAIL sensitization), % at 10 µM. 360,000 tested, 1% active. AID 624354, 2012;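 active = compounds causing at least 50% loss of cell viability in the single-dose screen, relative to plate controls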
FLuc act counter – FLuc activators, initial screening, artefact control for FLuc-dependent activation tests, biochemical, ATPlite luminescence | Luciferin 4-monooxygenase (Photinus pyralis), P08659 | ATPlite luciferase biochemical, 10 min; 0 = ATP-free wells, 1 = DMSO control | activation factor at 10 µM | 200,000 tested, under 10 active | AID 1027, 2008;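 active = luciferase activation factor, scaled between plate controls, of at least 2 with compound at 10 µM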
Target sequence (P08659 whole entry, looked up): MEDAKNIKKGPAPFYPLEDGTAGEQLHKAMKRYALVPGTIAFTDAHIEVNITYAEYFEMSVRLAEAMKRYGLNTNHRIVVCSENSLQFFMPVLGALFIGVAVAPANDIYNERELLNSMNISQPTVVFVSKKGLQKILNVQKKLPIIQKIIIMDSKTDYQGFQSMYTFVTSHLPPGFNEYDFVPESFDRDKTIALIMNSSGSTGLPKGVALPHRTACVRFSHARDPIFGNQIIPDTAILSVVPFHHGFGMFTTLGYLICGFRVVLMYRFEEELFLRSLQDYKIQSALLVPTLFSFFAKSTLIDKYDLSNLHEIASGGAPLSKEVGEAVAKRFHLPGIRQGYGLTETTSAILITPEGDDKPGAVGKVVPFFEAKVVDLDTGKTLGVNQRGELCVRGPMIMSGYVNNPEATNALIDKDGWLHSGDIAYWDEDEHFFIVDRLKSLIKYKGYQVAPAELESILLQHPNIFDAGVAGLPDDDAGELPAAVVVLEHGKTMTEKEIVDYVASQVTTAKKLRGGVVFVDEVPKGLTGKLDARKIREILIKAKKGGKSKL
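assay system = Luciferase/luciferin detection reagent, cell-free biochemical luciferase assay | also added = ATP substrate | times = 10 min post-reagent at room temperature | measured by = luminescence from luciferase reaction | measure = luciferase activation, seen as luminescence increase over controls | benchmarks = low control with PBS replacing ATP, high control enzyme plus ATP without compound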
HSP90 inh – HSP90 inhibitors, primary screen, cell lysate, luminescence. Heat shock protein HSP 90 (rabbit reticulocyte lysate; luciferase refolding). Rabbit reticulocyte lysate, luciferase refolding luminescence, 3 h. 290,000 tested, 0.91% active. inhibition, % at 5.6 µM;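 active = inhibition above the screen-wide mean plus 3 SD, computed separately per campaign, cut at about 16% in these data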;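 also: 0% = DMSO wells and 100% = 60 µM geldanamycin wells; inhibitors lower the luminescence because luciferase stays unfolded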
FLuc inhib CS – firefly luciferase enzyme inhibitors, primary screen, artefact control for luciferase-based inhibitor screens, biochemical, luminescence, ATPLite. Luciferin 4-monooxygenase (Photinus pyralis), P08659. 10 min. inhibition, % at 10 µM. 200,000 tested, 1.5% active;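 active = inhibition above about 50% when tested at 10 µM, limit read from the data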
PPC-1+TRAIL kill – compounds killing PPC-1 cancer cells with TRAIL present, primary screen, TRAIL potentiator project, ATPLite luminescence, uHTS; PPC-1 cells + TRAIL, ATPLite viability luminescence; cell killing (% activity), % at 4 µM or 5 µM; 220,000 tested, 0.41% active; AID 1443, 2008;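 active = cell killing above 50% in the first pass at 4 µM, then a duplicate retest at 5 µM averaging 50% or more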;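 also: plate controls were cells with TRAIL plus DMSO for no effect and medium-only wells lacking cells for full effect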
HSP90 confirm – HSP90 inhibitors, confirmation, cell lysate, luminescence; shares compounds with HSP90 inh; rabbit reticulocyte lysate, luciferase refolding luminescence, 3 h; inhibition, % at 5.9 µM; 2,300 tested, 64% active; in the data active = inhibition above about 18%;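 also: 0% = vehicle wells and 100% = reference inhibitor wells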
FLuc counter – firefly luciferase inhibitors, HSP90 counter-screen, confirmation, artefact control for HSP90 inhibitor project, biochemical, luminescence, triplicate. shares compounds with HSP90 inh. purified native firefly luciferase. inhibition, % at 5.9 µM. 2,300 tested, 48% active;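 active = inhibition above the mean inhibition of all tested sample wells plus 3 SD, cut at about 10% in these data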;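 also: 0% = DMSO with luciferase and 100% = wells lacking luciferase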
Starred values were filed as active, the others as inactive; . = not tested or not shown. Hits are enriched below; roughly 2% of the tested compounds scored in any of these assays.

SMILES	C8 TRAIL sens	FLuc act counter	HSP90 inh	FLuc inhib CS	PPC-1+TRAIL kill	HSP90 confirm	FLuc counter
O=C(Nc1ncc([N+](=O)[O-])s1)c1ccc2c(c1)OCO2	67.5*	.	76.0*	.	.	87.2*	76.1*
O=C(Nc1ccc(N2CCN(C(=O)c3cccs3)CC2)cc1)c1ccco1	13.6	.	3.2	.	.	.	.
COc1ccc2oc(C(=O)Nc3ccc(C)cn3)c(C)c2c1	33.1	.	.	.	.	.	.
Cc1ccc(Nc2nnc(SC(C)C(=O)NCC3CCCO3)s2)cc1 (stereo unspecified)	-18.2	.	.	.	.	.	.
COc1ccc(-n2cc(C(=O)c3ccccc3O)cn2)cc1	50.2*	0.3	34.2*	65.9*	16.5	52.3*	39.9*
S=C(Nc1cccnc1)Nc1ccccc1Br	19.1	1.1	25.5*	-5.8	0.9	-9.8	-10.5
CN=CC1=C(O)c2ccccc2C1=O	-11.9	1	0.7	-4.3	-3.7	.	.
CCN(CC)P(=O)(Nc1ccc(C)cc1Br)c1ccc(N(C)C)cc1NC(=O)c1ccco1 (stereo unspecified)	-0.3	1	1.9	-2.6	-12.9	.	.
C=CCn1c(C)cc(C(=O)COC(=O)CNC(=O)c2ccccc2)c1C	0.0	0.8	17.4*	16.5	1.0	5.5	29.4*
Cc1cc(C)n2c(NC3CCCCC3)c(CC(C)C)nc2n1	3.0	.	.	.	.	.	.
CCC(=O)N1CCN(c2nc(CC)nc3sc4c(c23)CCCC4)CC1	1.9	.	4.1	.	.	.	.
CN(C)CCCNC(=O)/C(=C/c1ccc(-c2ccc([N+](=O)[O-])cc2)o1)NC(=O)c1ccccc1	3.3	.	2.0	.	.	.	.
CCOc1ccc(OCc2cccc(C(=O)N3CCOCC3)c2)cc1	65.2*	0.3	61.0*	72.1*	42.8	70.0*	73.1*
OC(c1ccccc1)(c1nc(-c2ccccc2)cs1)C(F)(F)F (stereo unspecified)	1.6	.	.	.	.	.	.
O=C(NCCCN1CCCC1=O)c1cc(-c2cccnc2)nc2ccc(Cl)cc12	-10.2	1	28.2*	-4.1	14.6	-3.1	-4.3
COc1cccc(NC(=O)COC(=O)c2ccc3c(c2)OCCO3)c1	-0.2	.	.	.	.	.	.
COc1ccc(-c2ccc(NS(=O)(=O)c3cc([N+](=O)[O-])c(C)c([N+](=O)[O-])c3)cc2)nn1	0.0	.	-4.1	.	.	.	.
O=C(O)c1ccc(N/N=C/c2ccc(OC(=O)c3ccccc3Cl)cc2)cc1	-4.6	1	36.0*	-1.0	19.9	88.4*	7.0
O=C(NCCc1ccccc1)c1ccccc1NC(=O)C1CCCCC1C(=O)O (stereo unspecified)	.	1	47.4*	-2.8	5.0	2.5	-9.1
Cc1cccc(-c2cc3nc4c(c(N5CCOCC5)n3n2)CCCC4)c1	14.1	0.7	40.1*	29.6	16.6	59.0*	58.2*
COCCN(Cc1ccc(OC)cc1)c1c(C)nc2ccc(C(=O)NCCc3c[nH]c4ccccc34)cn12	-15.5	.	.	.	.	.	.
Cc1cc(O)ccc1Nc1nc(-c2sc(N)nc2C)cs1	3.2	1	33.7*	1.7	32.0	-3.5	-9.0
Cc1cc(C)cc(Nc2ncc3c(n2)CCCC3=O)c1	0.6	0.8	17.4*	15.7	13.8	42.7*	23.3*
CCCC(=O)Nc1nc2ccc(C(=O)OCC)cc2s1	-1.9	0.9	7.3	7.1	-6.4	.	.
CS(=O)(=O)N1CCN(c2ccccc2[N+](=O)[O-])CC1	-2.6	1.1	-3.1	-5.2	10.7	.	.
SMILES	C8 TRAIL sens	FLuc act counter	HSP90 inh	FLuc inhib CS	PPC-1+TRAIL kill	HSP90 confirm	FLuc counter
Cc1c(C(=O)Nc2ccc3c(c2)OCCO3)cnn1C	9.6	.	34.9*	.	.	56.8*	60.3*
O=C(CN1CCN(C(=O)C2CCCO2)CC1)Nc1ccc(Br)cc1 (stereo unspecified)	2.2	.	15.7	.	.	.	.
COc1cc2cc(C(=O)N3CCOCC3)cc(-c3ccc(C)cc3)c2cc1OC	-17.6	.	50.1*	.	.	5.0	1.3
COc1ccc(-n2nc(C(=O)NCC(=O)N3CCN(c4ccccn4)CC3)c3ccccc3c2=O)cc1OC	13.5	0.6	4.0	39.1	28.9	.	.
O=C(Nc1ccccn1)c1ccc(C(=O)c2ccccc2)cc1	19.7	.	.	.	.	.	.
Cc1nn(C)cc1C(=O)Nc1ccc2c(c1)OCCO2	-12.7	.	18.6*	.	.	20.8*	9.0
O=C(CSc1cn(CCNC(=O)c2ccccc2)c2ccccc12)NCc1ccco1	6.2	1	27.9*	-3.0	22.4	24.7*	-7.5
Cc1ccc(CCNC(=O)c2cccc(N3CCCC3=O)c2)cc1	9.4	.	-4.2	.	.	.	.
Cc1ccc(OCc2ccc(C(=O)N3CCCC3)o2)cc1C	-3.6	.	-3.1	.	.	.	.
CCc1nnc(N/N=C/c2ccccc2F)n1N	-2.6	1	79.8*	-3.5	.	-6.9	-10.8
O=C(Nc1ccc2c(c1)OCCO2)c1ccccc1	50.6*	.	24.4*	.	.	27.0*	17.1*
Cc1cccnc1NC(=O)CN1C(=O)COc2ccc(Cl)cc21	1.3	.	18.4*	.	.	2.9	-3.4
O=C(C1=C[C@H](c2csc3ccccc23)C[C@H](OCCCCO)O1)N1CCN(Cc2ccc3c(c2)OCO3)CC1	-16.2	1	19.1*	-2.3	-11.5	-6.3	-13.4
O=C(CN1C(=O)c2cccnc2Oc2ccc(Cl)cc21)Nc1ccccc1F	-4.6	.	36.2*	.	.	-7.0	-17.6
COc1cc(/C=N/O)ccc1OCc1ccc(C(=O)O)cc1	71.5*	0.1	76.0*	87.6*	45.0	84.9*	79.9*
O=[N+]([O-])c1ccc(S(=O)(=O)Nc2ccc3c(c2)OCCO3)cc1	3.7	.	27.1*	.	.	4.6	-3.2
Cc1cc(C(=O)Nc2cccc(C(=O)O)c2)c(C)o1	0.0	0.9	4.6	6.3	-23.7	.	.
CCOc1cc(C2C3=C(CCCC3=O)OC3=C2C(=O)CCC3)cc([N+](=O)[O-])c1O	-5.8	1.1	31.0*	-6.4	-14.2	-5.2	-6.8
O=C(O)c1ccc2noc(-c3ccccc3)c2c1	-4.6	1.1	40.6*	-5.6	-27.8	12.1	-15.2
S=C(NCc1cccnc1)c1ccccc1	-21.0	.	19.2*	.	.	0.2	-2.3
CCOC(=O)c1ccc(-c2ccc(C=O)o2)cc1	-3.7	.	29.8*	.	-23.5	52.3*	-12.8
COC(=O)c1ccc2nc(NC(=O)C3CCCCC3)sc2c1	2.2	1	18.2*	2.0	4.8	35.2*	-17.3
COc1ccc2cc(-c3ccccc3)ncc2c1	62.3*	.	20.2*	.	.	23.7*	10.3*
